The values that follow come from ChEMBL document CHEMBL1138283, “5'-O-[(N-acyl)sulfamoyl]adenosines as antitubercular agents that inhibit MbtA: an adenylation enzyme required for siderophore biosynthesis of the mycobactins” (J Med Chem, 2007).

Assay [1] concerns Mycobacterium tuberculosis. In words: Antimycobacterial activity against Mycobacterium tuberculosis H37Rv in iron rich GAST medium. Type of assay: functional. The method, boiled down:
(§1)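 Broth microdilution MIC against M. tuberculosis H37Rv in iron-deficient GAST, or GAST supplemented with 200 μM FeCl3 (iron-rich). Compounds added from DMSO stocks; DMSO-only wells as negative control, isoniazid as positive control. Initial density 10^4–10^5 cells/assay, 37 °C, growth read as OD620 at 10–14 days. Run in quadruplicate; reported as MIC99.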

The target in assay [2] is T1, Salicyl-AMP ligase / salicyl-S-ArCP synthetase (Mycobacterium tuberculosis, UniProt P71716).
T1 sequence (P71716 whole entry): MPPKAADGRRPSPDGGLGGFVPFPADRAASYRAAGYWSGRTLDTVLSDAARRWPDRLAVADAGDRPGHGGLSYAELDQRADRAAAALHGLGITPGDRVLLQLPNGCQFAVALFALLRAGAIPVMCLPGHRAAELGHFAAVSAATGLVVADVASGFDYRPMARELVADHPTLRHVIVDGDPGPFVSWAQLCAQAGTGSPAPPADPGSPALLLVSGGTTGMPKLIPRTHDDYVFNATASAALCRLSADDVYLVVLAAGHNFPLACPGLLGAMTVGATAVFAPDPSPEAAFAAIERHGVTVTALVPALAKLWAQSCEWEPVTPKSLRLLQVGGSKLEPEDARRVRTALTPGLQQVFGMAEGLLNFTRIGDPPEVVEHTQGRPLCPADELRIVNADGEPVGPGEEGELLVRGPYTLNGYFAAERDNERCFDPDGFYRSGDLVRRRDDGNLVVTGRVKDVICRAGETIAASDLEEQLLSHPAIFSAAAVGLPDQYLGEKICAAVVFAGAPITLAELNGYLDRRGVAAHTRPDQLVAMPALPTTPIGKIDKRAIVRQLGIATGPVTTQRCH
The assay can be described thus: Inhibition of Mycobacterium tuberculosis recombinant MbtA expressed in Escherichia coli by ATP/PPi exchange assay. The note with it: read-out: Ki app. The method, boiled down: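 Recombinant MbtA expressed in E. coli, 7 nM, at 37 °C in 75 mM Tris-HCl pH 7.5, 10 mM MgCl2, 2 mM DTT, 250 μM salicylic acid, 10 mM ATP, 1 mM PPi. Reaction started with [32P]PPi, five inhibitor concentrations, in duplicate. Initial rates (≤10% reaction) measured. Quenched with HClO4/PPi/charcoal; charcoal-bound [32P]ATP counted by scintillation. Apparent Ki from Hill or Morrison (tight-binding) fits.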

Assay [3] has as its system Mycobacterium tuberculosis. In words: Antimycobacterial activity against Mycobacterium tuberculosis H37Rv in iron deficient GAST medium. Type of assay: functional. The method, boiled down:
as §1

Converted amounts (≈) assume the structure as drawn.

`Nc1ncnc2c1ncn2[C@@H]1O[C@H](COS(=O)(=O)NC(=O)c2cc(Cl)ccc2O)[C@@H](O)[C@H]1O`: the MIC99 was 50 µM (≈ 25 µg/mL) in assay [1] and 12.5 µM (≈ 6.26 µg/mL) in assay [3]. Further, the Ki in assay [2] came out at 20 nM.

As to `Nc1ncnc2c1ncn2[C@@H]1O[C@H](COS(=O)(=O)NC(=O)c2cccc(Cl)c2O)[C@@H](O)[C@H]1O`, the MIC99 is > 200 µM in assay [1] and 50 µM (≈ 25 µg/mL) in assay [3]. Also, the Ki in assay [2] stood at 61 nM.

For the compound `Nc1ncnc2c1ncn2[C@@H]1O[C@H](COS(=O)(=O)NC(=O)c2ccc(O)c(O)c2)[C@@H](O)[C@H]1O`, the MIC99 in assay [1] and in assay [3] was > 200 µM each time. Besides, the Ki in assay [2] is > 100000 nM.

`Nc1ncnc2c1ncn2[C@@H]1O[C@H](COS(=O)(=O)NC(=O)c2ccc(C(F)(F)F)cc2O)[C@@H](O)[C@H]1O`: the MIC99 in assay [1] and in assay [3] was > 200 µM throughout. Moreover, the Ki in assay [2] is 4380 nM.

Turning to `Nc1ncnc2c1ncn2[C@@H]1O[C@H](COS(=O)(=O)NC(=O)c2ccccc2F)[C@@H](O)[C@H]1O`, the MIC99 in assay [1] worked out at 50 µM (≈ 23.4 µg/mL); in assay [3] it was 12.5 µM (≈ 5.86 µg/mL). Further, the Ki in assay [2] came to 38 nM.

For `COC(=O)NS(=O)(=O)OC[C@H]1O[C@@H](n2cnc3c(N)ncnc32)[C@H](O)[C@@H]1O`, the MIC99 in assay [1] and in assay [3] was > 200 µM throughout. For the same compound, the Ki in assay [2] stood at 2500 nM.

On to `Nc1ncnc2c1ncn2[C@@H]1O[C@H](COS(=O)(=O)NC(=O)N2CCOCC2)[C@@H](O)[C@H]1O`, for which the MIC99 in assay [1] and in assay [3] was > 200 µM each time. Besides, the Ki in assay [2] is > 100000 nM.

For the compound `Nc1ncnc2c1ncn2[C@@H]1O[C@H](COS(=O)(=O)NC(=O)[C@@H](N)Cc2ccccc2)[C@@H](O)[C@H]1O` [PHESA], the MIC99 in assay [1] and in assay [3] was > 200 µM each time. Besides, in assay [2], the Ki turned out to be 36500 nM.

For `CC(=O)NS(=O)(=O)OC[C@H]1O[C@@H](n2cnc3c(N)ncnc32)[C@H](O)[C@@H]1O`, the MIC99 in assay [1] and in assay [3] was > 200 µM in each case. Besides, in assay [2], the Ki is > 100000 nM.

As to `Nc1ncnc2c1ncn2[C@@H]1O[C@H](COS(=O)(=O)NC(=O)c2cccnc2F)[C@@H](O)[C@H]1O`, the MIC99 in assay [1] and in assay [3] was > 200 µM in each case. For the same compound, in assay [2], the Ki was found to be 2900 nM.

Turning to `Nc1ncnc2c1ncn2[C@@H]1O[C@H](COS(=O)(=O)NC(=O)c2ccc(F)cc2O)[C@@H](O)[C@H]1O`, the MIC99 was 0.39 µM (≈ 0.189 µg/mL) in assay [1] and 0.098 µM (≈ 0.0475 µg/mL) in assay [3]. Besides, the Ki in assay [2] was found to be 12 nM.

In the case of `Nc1ccc(C(=O)NS(=O)(=O)OC[C@H]2O[C@@H](n3cnc4c(N)ncnc43)[C@H](O)[C@@H]2O)c(O)c1`, the MIC99 in assay [1] worked out at 25 µM (≈ 12 µg/mL); in assay [3] it was 1.56 µM (≈ 0.751 µg/mL). In addition, in assay [2], the Ki is 40 nM.

In the case of `Nc1ncnc2c1ncn2[C@@H]1O[C@H](COS(=O)(=O)NC(=O)c2cccc(O)c2O)[C@@H](O)[C@H]1O`, the MIC99 in assay [1] and in assay [3] was > 200 µM each time. For the same compound, in assay [2], the Ki turned out to be 137 nM.

Take `Nc1ncnc2c1ncn2[C@@H]1O[C@H](CNC(=O)c2coc3ccccc3c2=O)[C@@H](O)[C@H]1O`: the MIC99 was determined as 50 µM (≈ 21.9 µg/mL) in assay [1] and 12.5 µM (≈ 5.48 µg/mL) in assay [3]. The Ki in assay [2] is > 100000 nM.

For the compound `Nc1ncnc2c1ncn2[C@@H]1O[C@H](COS(=O)(=O)NC(=O)c2c(O)cccc2F)[C@@H](O)[C@H]1O`, the values for the MIC99 in assay [1] and in assay [3] were 3.13 µM (≈ 1.52 µg/mL) and 0.78 µM (≈ 0.378 µg/mL), respectively. The Ki in assay [2] is 7.3 nM.

Regarding `Nc1ncnc2c1ncn2[C@@H]1O[C@H](COS(=O)(=O)NC(=O)Cc2ccccc2)[C@@H](O)[C@H]1O`, the MIC99 in assay [1] and in assay [3] was > 200 µM in each case. Also, the Ki in assay [2] is > 100000 nM.

`Nc1ccccc1C(=O)NS(=O)(=O)OC[C@H]1O[C@@H](n2cnc3c(N)ncnc32)[C@H](O)[C@@H]1O`: the MIC99 in assay [1] and in assay [3] was > 200 µM each time. For the same compound, in assay [2], the Ki stood at 770 nM.

For the compound `Nc1ncnc2c1ncn2[C@@H]1O[C@H](COS(=O)(=O)NC(=O)c2ccc[nH]c2=O)[C@@H](O)[C@H]1O`, the MIC99 in assay [1] and in assay [3] was > 200 µM throughout. For the same compound, the Ki in assay [2] was determined as 3700 nM.

Turning to `Nc1ncnc2c1ncn2[C@@H]1O[C@H](COS(=O)(=O)NC(=O)c2ccccc2[N+](=O)[O-])[C@@H](O)[C@H]1O`, the MIC99 in assay [1] and in assay [3] was > 200 µM throughout. The Ki in assay [2] worked out at 7320 nM.

On to `Nc1ncnc2c1ncn2[C@@H]1O[C@H](COS(=O)(=O)NC(=O)C2CCCCC2)[C@@H](O)[C@H]1O`, for which the MIC99 in assay [1] and in assay [3] was > 200 µM each time. Also, the Ki in assay [2] is 17300 nM.

For `Nc1ncnc2c1ncn2[C@@H]1O[C@H](COS(=O)(=O)NC(=O)C2CCCC2)[C@@H](O)[C@H]1O`, the MIC99 in assay [1] and in assay [3] was > 200 µM throughout. Also, the Ki in assay [2] turned out to be 49800 nM.

As to `Nc1ncnc2c1ncn2[C@@H]1O[C@H](COS(=O)(=O)NC(=O)c2ccc(Br)cc2O)[C@@H](O)[C@H]1O`, the MIC99 in assay [1] was 50 µM (≈ 27.3 µg/mL); in assay [3] it was 6.25 µM (≈ 3.41 µg/mL). For the same compound, the Ki in assay [2] came out at 21 nM.

With `Nc1ncnc2c1ncn2[C@@H]1O[C@H](COS(=O)(=O)NC(=O)c2ccccc2Cl)[C@@H](O)[C@H]1O`, the MIC99 in assay [1] and in assay [3] was > 200 µM in each case. In addition, the Ki in assay [2] turned out to be 18100 nM.

As for `Nc1ncnc2c1ncn2[C@@H]1O[C@H](COS(=O)(=O)NC(=O)c2cccnc2Cl)[C@@H](O)[C@H]1O`, the values for the MIC99 in assay [1] and in assay [3] were 50 µM (≈ 24.3 µg/mL) and 12.5 µM (≈ 6.07 µg/mL), respectively. Also, in assay [2], the Ki is 175 nM.

Turning to `Cc1ccc(C(=O)NS(=O)(=O)OC[C@H]2O[C@@H](n3cnc4c(N)ncnc43)[C@H](O)[C@@H]2O)c(O)c1`, the MIC99 worked out at 25 µM (≈ 12 µg/mL) in assay [1] and 1.56 µM (≈ 0.75 µg/mL) in assay [3]. The Ki in assay [2] turned out to be 14 nM.

As for `Nc1ncnc2c1ncn2[C@@H]1O[C@H](COS(=O)(=O)NC(=O)c2ccccc2)[C@@H](O)[C@H]1O`, the MIC99 in assay [1] stood at 50 µM (≈ 22.5 µg/mL); in assay [3], 12.5 µM (≈ 5.63 µg/mL). In addition, the Ki in assay [2] was 92 nM.

In the case of `[N-]=[N+]=Nc1c(F)c(F)c(C(=O)NS(=O)(=O)OC[C@H]2O[C@@H](n3cnc4c(N)ncnc43)[C@H](O)[C@@H]2O)c(F)c1F`, the MIC99 in assay [1] and in assay [3] was > 200 µM in each case. Besides, in assay [2], the Ki is > 100000 nM.

Turning to `Nc1ncnc2c1ncn2[C@@H]1O[C@H](CNC(=O)NC(=O)c2ccccc2O)[C@@H](O)[C@H]1O`, the MIC99 in assay [1] is > 200 µM; in assay [3], 200 µM (≈ 85.9 µg/mL). In addition, the Ki in assay [2] was 1250 nM.

For `Nc1ncnc2c1ncn2[C@@H]1O[C@H](COS(=O)(=O)NC(=O)c2ccc(Cl)cc2O)[C@@H](O)[C@H]1O`, the MIC99 in assay [1] is 50 µM (≈ 25 µg/mL); in assay [3], 12.5 µM (≈ 6.26 µg/mL). Moreover, the Ki in assay [2] is 12 nM.

As to `Nc1ncnc2c1ncn2[C@@H]1O[C@H](CNS(=O)(=O)NC(=O)c2ccccc2O)[C@@H](O)[C@H]1O`, the MIC99 in assay [1] came out at 0.39 µM (≈ 0.182 µg/mL).
